Legend:
[1] = target: Voltage-dependent L-type calcium channel subunit alpha-1C (Oryctolagus cuniculus, UniProt P15381); test: Antagonist activity at rabbit Cav1.2 expressed in HEK293 cells assessed as inhibition of voltage pulse-induced calcium current by FLIPR calcium 4 assay
In short: (§1)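 HEK293 lines stably expressing Cavβ3 and Cavα2δ-1 plus Cav1.2 α1C (rabbit) or Cav1.3 α1D (rat) were selected with zeocin/hygromycin. Calcium signals were read by FLIPR with Calcium 4 dye. IC50 came from 11-point dose-response curves. Signal percentage error (SD/mean) was 6.4% for Cav1.2 and 4.1% for Cav1.3 cells.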

[2] = target: Voltage-dependent L-type calcium channel subunit alpha-1D (Rattus norvegicus, UniProt P27732); test: Antagonist activity at rat Cav1.3 expressed in HEK293 cells assessed as inhibition of voltage pulse-induced calcium current by FLIPR calcium 4 assay; in short: as §1
Chain of Voltage-dependent L-type calcium channel subunit alpha-1D (P27732 whole entry): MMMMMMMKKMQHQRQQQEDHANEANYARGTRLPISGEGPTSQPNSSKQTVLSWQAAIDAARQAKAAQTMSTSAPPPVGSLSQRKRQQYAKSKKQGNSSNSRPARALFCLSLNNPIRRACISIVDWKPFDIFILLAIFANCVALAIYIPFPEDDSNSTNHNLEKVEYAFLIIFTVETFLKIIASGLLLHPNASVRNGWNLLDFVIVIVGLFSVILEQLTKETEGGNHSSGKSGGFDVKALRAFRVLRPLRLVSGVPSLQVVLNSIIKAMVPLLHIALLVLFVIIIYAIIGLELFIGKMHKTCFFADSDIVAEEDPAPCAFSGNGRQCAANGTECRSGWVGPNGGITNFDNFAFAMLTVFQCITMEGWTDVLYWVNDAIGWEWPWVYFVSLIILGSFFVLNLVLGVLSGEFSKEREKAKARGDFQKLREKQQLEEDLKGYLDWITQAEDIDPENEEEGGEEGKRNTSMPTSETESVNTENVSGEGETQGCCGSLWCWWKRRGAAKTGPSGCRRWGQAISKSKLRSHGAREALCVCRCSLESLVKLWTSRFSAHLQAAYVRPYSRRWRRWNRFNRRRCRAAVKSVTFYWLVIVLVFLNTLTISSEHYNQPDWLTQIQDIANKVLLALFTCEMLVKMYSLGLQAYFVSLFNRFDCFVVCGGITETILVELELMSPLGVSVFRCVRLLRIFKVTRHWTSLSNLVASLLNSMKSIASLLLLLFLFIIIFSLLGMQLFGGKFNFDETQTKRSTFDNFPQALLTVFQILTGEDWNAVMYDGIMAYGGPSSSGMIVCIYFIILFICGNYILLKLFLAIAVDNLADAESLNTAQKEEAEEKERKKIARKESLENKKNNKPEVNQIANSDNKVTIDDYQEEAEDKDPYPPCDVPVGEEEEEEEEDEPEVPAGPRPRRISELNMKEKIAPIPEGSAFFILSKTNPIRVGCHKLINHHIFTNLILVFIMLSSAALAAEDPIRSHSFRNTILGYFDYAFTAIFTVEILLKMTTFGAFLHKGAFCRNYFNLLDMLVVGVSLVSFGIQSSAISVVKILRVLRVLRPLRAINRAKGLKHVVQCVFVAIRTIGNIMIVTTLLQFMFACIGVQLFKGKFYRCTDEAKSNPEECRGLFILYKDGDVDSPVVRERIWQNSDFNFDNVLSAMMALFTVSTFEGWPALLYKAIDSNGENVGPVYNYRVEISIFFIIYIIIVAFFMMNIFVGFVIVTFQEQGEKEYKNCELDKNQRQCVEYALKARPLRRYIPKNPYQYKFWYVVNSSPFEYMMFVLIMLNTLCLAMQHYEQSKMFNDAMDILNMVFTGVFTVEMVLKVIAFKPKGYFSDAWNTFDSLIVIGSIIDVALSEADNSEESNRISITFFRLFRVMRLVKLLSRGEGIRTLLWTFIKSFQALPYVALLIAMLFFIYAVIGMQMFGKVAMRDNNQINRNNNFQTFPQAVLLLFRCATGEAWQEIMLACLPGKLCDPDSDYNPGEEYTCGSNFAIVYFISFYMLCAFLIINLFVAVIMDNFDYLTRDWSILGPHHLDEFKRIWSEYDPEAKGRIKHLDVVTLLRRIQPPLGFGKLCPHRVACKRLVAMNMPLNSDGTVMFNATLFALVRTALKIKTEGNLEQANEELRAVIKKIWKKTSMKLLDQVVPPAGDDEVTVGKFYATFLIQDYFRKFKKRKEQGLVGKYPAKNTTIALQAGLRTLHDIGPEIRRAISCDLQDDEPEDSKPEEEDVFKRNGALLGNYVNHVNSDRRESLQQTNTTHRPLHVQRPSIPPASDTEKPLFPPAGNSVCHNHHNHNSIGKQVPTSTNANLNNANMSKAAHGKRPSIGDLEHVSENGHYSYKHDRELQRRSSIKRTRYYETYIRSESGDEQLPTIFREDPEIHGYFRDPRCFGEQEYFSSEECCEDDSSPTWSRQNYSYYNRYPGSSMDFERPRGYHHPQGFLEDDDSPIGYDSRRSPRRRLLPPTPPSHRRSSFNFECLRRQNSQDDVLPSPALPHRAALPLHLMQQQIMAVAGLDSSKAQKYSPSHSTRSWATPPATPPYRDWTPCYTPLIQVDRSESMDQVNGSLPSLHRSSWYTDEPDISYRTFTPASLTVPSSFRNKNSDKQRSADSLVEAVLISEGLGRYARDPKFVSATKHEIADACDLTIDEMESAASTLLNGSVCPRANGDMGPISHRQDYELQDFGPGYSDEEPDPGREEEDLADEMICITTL

Chain of Voltage-dependent L-type calcium channel subunit alpha-1C (P15381 whole entry): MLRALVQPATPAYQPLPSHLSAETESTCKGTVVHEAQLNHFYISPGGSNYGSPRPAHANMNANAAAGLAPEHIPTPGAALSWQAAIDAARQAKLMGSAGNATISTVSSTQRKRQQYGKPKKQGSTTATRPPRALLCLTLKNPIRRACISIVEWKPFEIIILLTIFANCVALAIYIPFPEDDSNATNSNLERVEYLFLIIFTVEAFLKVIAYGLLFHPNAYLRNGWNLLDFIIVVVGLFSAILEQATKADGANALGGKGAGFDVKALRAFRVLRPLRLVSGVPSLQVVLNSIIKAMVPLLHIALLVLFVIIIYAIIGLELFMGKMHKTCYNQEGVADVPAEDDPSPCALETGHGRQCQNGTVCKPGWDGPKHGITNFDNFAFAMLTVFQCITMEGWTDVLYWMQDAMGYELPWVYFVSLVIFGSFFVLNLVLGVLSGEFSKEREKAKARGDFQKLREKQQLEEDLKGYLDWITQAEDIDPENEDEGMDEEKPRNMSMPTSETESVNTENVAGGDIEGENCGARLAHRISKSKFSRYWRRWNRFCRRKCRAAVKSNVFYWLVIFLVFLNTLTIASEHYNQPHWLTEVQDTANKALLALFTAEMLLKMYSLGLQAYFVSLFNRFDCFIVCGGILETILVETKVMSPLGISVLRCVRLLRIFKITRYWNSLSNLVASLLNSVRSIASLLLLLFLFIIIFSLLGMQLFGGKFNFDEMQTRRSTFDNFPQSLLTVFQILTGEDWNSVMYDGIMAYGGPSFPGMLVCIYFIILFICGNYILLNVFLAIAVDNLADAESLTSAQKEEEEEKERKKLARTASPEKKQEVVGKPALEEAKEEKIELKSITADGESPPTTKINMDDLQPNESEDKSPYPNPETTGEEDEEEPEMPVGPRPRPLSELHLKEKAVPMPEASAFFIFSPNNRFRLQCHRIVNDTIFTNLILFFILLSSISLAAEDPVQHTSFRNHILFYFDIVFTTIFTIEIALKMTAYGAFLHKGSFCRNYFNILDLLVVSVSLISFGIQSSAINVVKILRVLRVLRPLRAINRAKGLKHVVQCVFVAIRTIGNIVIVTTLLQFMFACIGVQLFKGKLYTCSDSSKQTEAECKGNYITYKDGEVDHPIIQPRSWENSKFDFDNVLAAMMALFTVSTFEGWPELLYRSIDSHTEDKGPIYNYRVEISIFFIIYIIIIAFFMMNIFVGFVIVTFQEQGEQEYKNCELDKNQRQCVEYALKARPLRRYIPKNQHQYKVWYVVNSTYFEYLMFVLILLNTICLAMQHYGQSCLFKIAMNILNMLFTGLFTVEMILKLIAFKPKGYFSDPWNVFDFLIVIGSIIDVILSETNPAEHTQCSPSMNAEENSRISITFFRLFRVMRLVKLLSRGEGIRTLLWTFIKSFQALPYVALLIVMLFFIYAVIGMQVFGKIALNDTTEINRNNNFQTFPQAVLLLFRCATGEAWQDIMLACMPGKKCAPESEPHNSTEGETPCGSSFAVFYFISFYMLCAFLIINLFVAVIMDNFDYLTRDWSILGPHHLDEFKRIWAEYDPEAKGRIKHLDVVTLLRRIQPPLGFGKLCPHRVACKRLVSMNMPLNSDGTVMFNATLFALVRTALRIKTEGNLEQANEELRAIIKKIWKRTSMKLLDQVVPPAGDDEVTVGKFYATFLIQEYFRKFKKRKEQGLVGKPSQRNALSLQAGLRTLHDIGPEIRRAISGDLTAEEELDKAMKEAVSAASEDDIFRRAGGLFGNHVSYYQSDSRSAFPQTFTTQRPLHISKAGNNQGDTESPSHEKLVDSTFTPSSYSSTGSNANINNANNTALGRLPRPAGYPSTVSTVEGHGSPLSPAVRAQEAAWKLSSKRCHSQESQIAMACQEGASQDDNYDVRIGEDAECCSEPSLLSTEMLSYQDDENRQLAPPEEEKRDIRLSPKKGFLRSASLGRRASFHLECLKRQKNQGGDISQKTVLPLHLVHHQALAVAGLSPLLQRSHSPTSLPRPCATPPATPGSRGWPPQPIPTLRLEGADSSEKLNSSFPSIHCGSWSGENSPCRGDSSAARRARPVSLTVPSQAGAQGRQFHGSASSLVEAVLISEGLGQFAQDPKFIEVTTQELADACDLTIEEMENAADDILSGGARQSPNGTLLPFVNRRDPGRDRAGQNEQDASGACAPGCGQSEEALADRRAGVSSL

Structure (SMILES) | IC50 [1] [nM] | IC50 [2] [nM]
C=C(C)C(=O)OCCOC(=O)C1=C(C)N=C(C)C(C(=O)OCC)C1c1cccc([N+](=O)[O-])c1 (stereo not drawn) [3-ethyl 5-(2-(methacryloyloxy)ethyl)2,6-dimethyl-4-(3-nitrophenyl)-1,4-dihydropyridine-3,5-dicarboxylate] | 10 | 10
COC(=O)C1C(C)=NC(C)=C(C(=O)OC2C=CCCC2)C1c1cccc([N+](=O)[O-])c1 (stereo not drawn) [3-cyclohex-2-enyl 5-methyl 2,6-dimethyl-4-(3-nitrophenyl)-1,4-dihydropyridine-3,5-dicarboxylate] | 10 | 10
COC(=O)C1C(C)=NC(C)=C(C(=O)OCc2ccccc2)C1c1cccc([N+](=O)[O-])c1 (stereo not drawn) [3-benzyl 5-methyl 2,6-dimethyl-4-(3-nitrophenyl)-1,4-dihydropyridine-3,5-dicarboxylate] | 25 | 15
C=CCOC(=O)C1=C(C)N=C(C)C(C(=O)OCC)C1c1cccc([N+](=O)[O-])c1 (stereo not drawn) [3-allyl 5-ethyl 2,6-dimethyl-4-(3-nitrophenyl)-1,4-dihydropyridine-3,5-dicarboxylate] | 25 | 15

— BindingDB's records for doi:10.1016/j.bmc.2010.03.038 (Northwestern University, 2010)
